An excerpt weighted towards active compounds, which were near 1.1% of everything screened.
miR122 inh – miR-122 Renilla sensor signal increase in Huh7, primary screen, miR-122 inhibitor project, cell-based, single point, plate reader | Huh7 miR-122 Renilla luciferase sensor, 48 h; neutral wells = 0, positive control = 100 | activation (reporter increase), % at 12.5 µM | actives 0.3% (n = 340,000) | AID 602342, 2012;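 active = mean replicate activation score at least 90 and every replicate individually at or above 90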;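 also: higher luciferase means less miR-122 activity so hits act as miR-122 inhibitors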
Cneo AK release – Cryptococcus neoformans cell lysis inducers, primary screen, AK release luminescence, single concentration | C. neoformans lysis, adenylate kinase release luminescence, 4 h; normalised: neutral wells 0, clomiphene wells 100 | AID 651654, 2012 | actives 0.2% (n = 360,000) | lysis activity, % at 15 µM;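 active = mean lysis activity across replicates of at least 80%, whatever share of replicates individually reach that level; inactive = mean lysis activity below 80%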
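Material: C. neoformans cells | Amount: Yeast cell density of 5 × 10^6 cells/mL | Medium: Fresh YPD growth medium | Dosing: Single dose | Times: Static 4 h at 37 °C with compound, 1 h detection | Detection: AK luminescence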
CAL PDZ FP-1 – CAL PDZ peptide-binding inhibitors, primary screen, biochemical, fluorescence polarization, Cer-tagged CAL PDZ, HTS | Golgi-associated PDZ and coiled-coil motif-containing protein (Homo sapiens), Q9HD26 | purified CAL PDZ, TMR-peptide fluorescence polarization, 1 h | inhibition, % at 20 µM | actives 0.02% (n = 330,000);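 active = highest replicate inhibition of at least 40%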;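 also: plate controls were DMSO neutral control wells for no effect and unlabeled competitor peptide control wells for full effect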
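material = purified tagged CAL PDZ domain construct (CerCALP) | compound dosing = 20 µM, one dose | times = 1 h at RT | measured by = fluorescence polarization from S- and P-plane intensities, G-factor corrected | read-out = inhibition from polarization loss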
CAL PDZ FP-2 – untagged CAL PDZ binding inhibitors, primary screen, biochemical, fluorescence polarization, HTS. Golgi-associated PDZ and coiled-coil motif-containing protein (Homo sapiens), Q9HD26. purified CAL PDZ, TMR-peptide fluorescence polarization, 1 h. inhibition, % at 24.9 µM. actives 0.92% (n = 300,000). AID 602252, 2012;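 active = mean inhibition of at least 30% with at least half of replicates also reaching 30%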;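 also: 0% = DMSO neutral control and 100% = excess unlabeled competitor peptide PRC23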
PglD DTNB – C. jejuni PglD acetyltransferase inhibitors, primary screen, biochemical, DTNB colorimetric, single point. UDP-N-acetylbacillosamine N-acetyltransferase PglD (Campylobacter jejuni). purified PglD enzyme, DTNB colorimetric CoA detection. inhibition, % at 12.5 µM. actives 0.098% (n = 360,000); in the data active = inhibition above about 16%, passing the limit was not always enough
Numbers without * were called inactive; . = not tested or not shown; ! = not confirmed by another sample; [ ] = remark or other dose.

SMILES | miR122 inh | Cneo AK release | CAL PDZ FP-1 | CAL PDZ FP-2 | PglD DTNB
COCC(=O)Nc1ccc2c(c1)C(=O)N(C)C[C@H](OC)[C@H](C)CN(C(=O)Cc1ccccn1)[C@H](C)CO2 | . | -10.3 | . | . | -1.2
O=C(Nc1ccc(S(=O)(=O)Nc2nccs2)cc1)c1cc(-c2ccccn2)nc2ccccc12 | . | . | -5.5 | -5.4 | .
CCCNC(=O)C[C@@H]1CC[C@H]2[C@H](COc3ccc(NC(=O)Cc4cccs4)cc3C(=O)N2C)O1 | 206.7*[16.7 µM] | -1.0 | . | . | -0.7
O=C(C[C@@H]1CC[C@@H]2[C@H](COC[C@H](O)CN2Cc2cccc(C(F)(F)F)c2)O1)NCc1ccccc1 | -1.0[16.7 µM] | 96.8* | . | . | -0.7
O=C(COC(=O)c1cc(S(=O)(=O)N2CCOCC2)ccc1Cl)NCc1ccc2c(c1)OCO2 | -1.3 | 2.4 | -0.3 | -5.3 | -9.4
O=Cc1ccc(OC(=O)/C=C/c2ccccc2)cc1 | -1.1 | -6.0 | 0.3 | 79.4* | -3.7
C[C@@H]1CCCCO[C@@H](CN(C)Cc2ccc(C(=O)O)cc2)[C@@H](C)CN([C@@H](C)CO)C(=O)c2cc(NC(=O)Nc3ccc(F)cc3)ccc2O1 | 6.6[16.7 µM] | 5.2 | . | . | -2.1
O=[N+]([O-])c1ccccc1CNC(Cc1ccccc1)c1ccccc1 (stereo unspecified) | -3.5 | 1.4 | -2.8 | -0.8 | 0.2
C[C@@H]1CN([C@@H](C)CO)C(=O)c2cc(N(C)C)ccc2O[C@@H]1CN(C)C(=O)Nc1ccc(C(F)(F)F)cc1 | 3.0[16.7 µM] | 116.8* | . | . | -6.3
Cc1ccc(NC(=S)NC(=O)C2CC2)cc1Cl | -2.5 | 57.4 | -3.5 | 51.8* | -2.9
Cc1ccccc1NC(=O)CCCn1nc(C)c2c(C)n(-c3ccccc3)nc2c1=O | -3.5 | 1.3 | -0.5 | 30.3* | -2.5
CC(C)(C)OC(=O)C[C@H]1C/C=C\C[C@@H](CC(=O)NCCO)C(=O)NCCOC1=O | 0.5 | -3.9 | -0.9 | 0.6 | 0.1
O=C(NC1CCCC1)c1ccc(CS(=O)(=O)c2ccc(Cl)cc2)o1 | 0.8 | -0.6 | -1.7 | 69.5* | -2.4
COc1ccc(C(C)NC(=O)c2ccncc2)cc1OC (stereo unspecified) | 0.2 | -0.7 | -0.1 | 75.7* | 5.0
C[C@H](CO)N1C[C@H](C)[C@@H](CN(C)C(=O)CCCN(C)C)OCc2cn(nn2)CCCC1=O | -7.3 | -1.0 | . | . | 2.1
CC(C)Nc1nc(NC(C)C)nc(C(N)=O)n1 | -2.3 | 7.8 | -0.8 | . | 4.1
C[C@H]1CN([C@@H](C)CO)C(=O)c2cc(-c3ccccc3)cnc2O[C@H]1CN(C)C(=O)Nc1ccccc1 | -0.4[16.7 µM] | -1.4 | . | . | 0.1
COc1ccc(NC(=O)Nc2ccc3c(c2)CC(=O)N([C@H](C)CO)C[C@H](C)[C@@H](CN(C)C(=O)Nc2ccc4c(c2)OCO4)O3)cc1 | 8.5[16.7 µM] | -3.5 | . | . | -2.0
CC1CCCC(C)N1S(=O)(=O)c1ccc(Cl)cc1 (stereo unspecified) | -6.3 | 3.4 | 16.1 | -6.6 | -5.3
COc1cccc(NC(=O)N(C)C[C@@H]2Oc3ncc(/C=C/c4ccccc4)cc3C(=O)N([C@@H](C)CO)C[C@H]2C)c1 | -6.2[16.7 µM] | -3.0 | . | . | -1.2
CCOc1ccc(S(=O)(=O)N2Cc3ccccc3CC2C(=O)O)cc1 (stereo unspecified) | -12.5 | -3.3 | 0.8 | 51.0* | 1.2
CCCNC(=O)[C@H]1[C@H](CO)[C@H]2Cn3c(cccc3=O)[C@@H]1N2C(=O)Nc1cc(F)ccc1F | -2.3[16.7 µM] | 87.8* | . | . | 0.6
CCc1nc2ccc(C(=O)N(C)CC(=O)Nc3ccc(Cl)c(C(F)(F)F)c3)cc2nc1CC | -2.2 | -0.5 | -3.5 | -3.5 | 3.1
COc1cc2c(cc1OC)CN(c1nc(-c3cccnc3)nc3ccccc13)CC2 | 4.8 | 2.5 | -5.3 | 70.7* | 2.9
COc1ccc(-n2nc(C(=O)NCC(=O)N3CCN(c4ccccn4)CC3)c3ccccc3c2=O)c(OC)c1 | -1.2 | -22.5 | -1.6 | 43.2* | 1.1
SMILES | miR122 inh | Cneo AK release | CAL PDZ FP-1 | CAL PDZ FP-2 | PglD DTNB
C/C(=N\Nc1ccc(S(N)(=O)=O)cc1[N+](=O)[O-])c1cccnc1 | -2.3 | 3.1 | -1.5 | -1.2 | 4.7
COC(=O)c1ccccc1SCC(=O)Nc1ccc(N2CCOCC2)cc1 | -3.0 | -1.2 | -2.0 | 64.1* | -2.9
O=C(COc1ccc(S(=O)(=O)NC2CCCCC2)cc1)Nc1ccc2c(c1)OCCO2 | 101.2* | -2.4 | 0.0 | -2.9 | -1.3
COCCNC(=O)C1CC(c2ccc(C(F)(F)F)cc2)=NO1 (stereo unspecified) | 1.5 | 1.4 | 0.8 | 3.3 | 2.2
O=C(COC(=O)c1cc(S(=O)(=O)N2CCOCC2)ccc1Cl)Nc1ccc2c(c1)OCO2 | -1.7 | 3.7 | -2.1 | 78.9* | 8.7
COc1ccc(C(C)(C)C)cc1NC(=O)COC(=O)C1=NNC(=O)CC1 | 3.8 | -1.4 | -0.1 | 133.0* | -2.4
COCC(=O)Nc1ccc2c(c1)C(=O)N(C)C[C@H](OC)[C@H](C)CN(CCC(F)(F)F)[C@@H](C)CO2 | 11.9[16.7 µM] | 0.8 | . | . | 6.3
Cc1ccc(C2(C)NC(=O)N(CC(=O)Nc3ccc(S(=O)(=O)Nc4nccs4)cc3)C2=O)cc1 (stereo unspecified) | -8.6 | -0.8 | -2.2 | -1.5 | -5.0
COc1ccc(C2CC(=O)c3c(C)nc(N4CCN(c5ccccc5)CC4)nc3C2)cc1 (stereo unspecified) | 1.1 | 1.6 | -0.8 | 37.8* | -6.8
CCOc1ccc(NS(=O)(=O)c2ccc(OCC)c3ncccc23)cc1 | 139.3* | 0.9 | -3.2 | . | 2.7
Cc1ccc(NC(=O)CC2SC(=NCC3CCCO3)NC2=O)cc1Cl (stereo unspecified) | -5.2 | . | -3.0 | 0.0 | .
C[C@H](CO)N1C[C@H](C)[C@@H](CN(C)C(=O)Nc2cccc3ccccc23)Oc2ccc(NS(=O)(=O)c3cccs3)cc2CC1=O | 1.5[16.7 µM] | 1.7 | . | . | -2.2
CCCCn1c(SCC(=O)Nc2nnc(CC)s2)nc2c1c(=O)n(C)c(=O)n2C | 237.4* | 1.3 | -3.2 | . | 0.5
C[C@@H]1CN([C@H](C)CO)C(=O)Cc2cc(N(C)C)ccc2O[C@H]1CN(C)C(=O)Nc1ccc(C(F)(F)F)cc1 | 4.4[16.7 µM] | -8.6 | . | . | -0.1
CCOC(=O)c1c(NC(=O)c2nn(C)cc2[N+](=O)[O-])sc(C)c1C | -2.6 | -0.1 | -0.6 | -1.5 | 2.8
CCC(=O)N1[C@@H]2c3cccc(=O)n3C[C@H]1[C@H](CO)[C@H]2C(=O)NCc1ccc(F)cc1 | -2.3[16.7 µM] | 1.6 | . | . | -0.1
O=C(CN1CCCCC1)NCC1(c2ccccc2)CCCC1 | . | . | -2.2 | 0.3 | .
CCOC(=O)NC(=S)Nc1ccc(C(C)(C)C)cc1 | -5.9 | 172.8* | -0.4 | -3.8 | -3.7
CCC(=O)N1[C@H](CN(C)C(C)=O)[C@@H](c2ccc(C3=CCCCC3)cc2)[C@@H]1CO | 14.3[16.7 µM] | 110.9* | . | . | 0.2
Cc1ccc2c(c1)N(CC(=O)NCCCN1CCN(C)CC1)C(=O)CO2 | 3.0 | -0.2 | 0.1 | 64.3* | 1.2

Assay outcomes (PubChem)
